Activity calls are given as the source filed them. The calls are words filed in the database; no cut-off is given here.
Assays:
Mycobacterium avium = test: Antimycobacterial activity against Mycobacterium avium NJ 211 at 12.8 to 128 ug/mL; assay type: functional, organism-based
[1] = system: Mycobacterium tuberculosis; test: Activity of arabinosyltransferase in Mycobacterium tuberculosis membrane assessed as [14C]Araf incorporation by TLC autoradiography
[2] = Inhibition of arabinosyltransferase in Mycobacterium tuberculosis membrane assessed as blockade of [14C]Araf incorporation to {Ara-f(1>5)Araf-O_C8H17] acceptor molecule by TLC autoradiography
Method in brief: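 Competition format of the membrane AraTs assay: MOPS pH 8.0, MgCl2, ATP, β-mercaptoethanol, DP-[14C]Araf donor, 37°C for 1 h. Native acceptor Araf(1→5)Araf-O-C8H17 is held at 0.4 mM. Competitors are added at 0.5, 0.75, 1.0, 2.0, 4.0 and 6.0 mM. Product formation is judged by TLC (CHCl3:MeOH:NH4OH:H2O) with autoradiography at −70 °C for 3 days. IC50 is derived from the extent of product formation.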

| SMILES | Activity (Mycobacterium avium) | Km [1] [µM] | IC50 [2] [mM] |
| --- | --- | --- | --- |
| CCCCCCCCO[C@H]1O[C@H](CO[C@H]2O[C@H](CO)[C@@H](O)[C@@H]2O)C[C@@H]1O | Active | 110 | 2.15 |
| CCCCCCCCO[C@H]1O[C@H](CO[C@H]2O[C@H](CO)[C@@H](O)[C@@H]2O)[C@@H](O)[C@@H]1F | Active | 560 | 3.58 |
| CCCCCCCCO[C@@H]1C[C@H](O)[C@@H](CO[C@H]2O[C@H](CO)[C@@H](O)[C@@H]2O)O1 | Active | 150 | 2.45 |

— ChEMBL document CHEMBL1140845, “Synthesis of deoxygenated alpha(1-->5)-linked arabinofuranose disaccharides as substrates and inhibitors of arabinosyltransferases of Mycobacterium tuberculosis” (Bioorg Med Chem, 2009)
